Experimental data as given in ChEMBL document CHEMBL4270638, “Sulfonyl-containing phenyl-pyrrolyl pentane analogues: Novel non-secosteroidal vitamin D receptor modulators with favorable physicochemical properties, pharmacokinetic properties and anti-tumor activity” (Eur J Med Chem, 2018).
Active and inactive are the calls of the source. No cut-off for these calls is given here.

What was measured:
MCF7 [1] = experiment: Induction of apoptosis in human MCF7 cells expressing VDR siRNA assessed as late apoptotic cells at 1 uM after 24 hrs by Annexin-V-FITC/propidium iodide staining based flow cytometry (reference value: 1.01%); format: functional
MCF7 [2] = experiment: Cell cycle arrest in human MCF7 cells expressing scrambled siRNA assessed as accumulation at G0/G1 phase at 1 uM after 24 hrs by propidium iodide staining based flow cytometry (reference value: 49.28%); format: functional
PC-3 = experiment: Antiproliferative activity against human PC3 cells after 24 hrs by MTT assay; format: functional, cell-based; settings: PC-3, 24 h
MCF7 [3] = experiment: Cell cycle arrest in human MCF7 cells expressing VDR siRNA assessed as accumulation at G0/G1 phase at 1 uM after 24 hrs by propidium iodide staining based flow cytometry (reference value: 49.17%); format: functional
[4] = Half life in rat liver microsomes in presence of NADPH by HPLC method; format: ADME, microsome
How it was run: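 Compounds incubated with rat liver microsomes plus NADPH. Remaining compound quantified by HPLC at 0, 5, 10, 20, 30, 45, 60 and 90 min, and half-life calculated.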

[5] = Half life in Sprague-Dawley rat at 5 mg/kg, iv by HPLC method; format: ADME, organism-based; settings: in vivo
How it was run: (§1)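 Male Sprague-Dawley rats, 180–220 g, n = 3 per group. Dosed iv at 5 mg/kg or ip at 20 mg/kg in ethanol/EL/saline (1:1:18). Plasma sampled at 0, 0.083, 0.167, 0.25, 0.5, 1, 2, 4, 8, 12 and 24 h and centrifuged 12000 rpm for 10 min. Plasma drug measured by HPLC; parameters by PK modelling; mean ± SD.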

[6] = AUC in Sprague-Dawley rat at 5 mg/kg, iv by HPLC method; format: ADME, organism-based; settings: in vivo; how it was run: as §1
MCF7 [7] = experiment: Induction of apoptosis in human MCF7 cells expressing scrambled siRNA assessed as late apoptotic cells at 1 uM after 24 hrs by Annexin-V-FITC/propidium iodide staining based flow cytometry (reference value: 0.98%); format: functional
MCF7 [8] = experiment: Induction of apoptosis in human MCF7 cells expressing scrambled siRNA assessed as necrotic cells at 1 uM after 24 hrs by Annexin-V-FITC/propidium iodide staining based flow cytometry (reference value: 0.16%); format: functional
MCF7 [9] = experiment: Induction of apoptosis in human MCF7 cells assessed as upregulation of Bax expression at 1 uM after 24 hrs by Western blot analysis; format: functional, cell-based
How it was run: (§2)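 MCF-7 cells treated at 1 µM for 24 h. Lysates resolved by 10% SDS-PAGE and transferred to PVDF. Probed with rabbit anti-p21, anti-p27 and anti-Bax antibodies, with mouse anti-β-actin as loading control. HRP-conjugated secondary antibodies; bands detected on an infrared scanner.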

MCF7 [10] = experiment: Antiproliferative activity against human MCF7 cells after 24 hrs by MTT assay; format: functional, cell-based; settings: MCF7, 24 h
MCF7 [11] = experiment: Antitumor activity against human MCF7 cells xenografted in Balb/c nude mouse assessed as increase in p21 expression at 10 mg/kg, ip administered three times a week for three weeks starting from day 7 after tumor cell inoculation by immunohistochemical analysis; format: functional, organism-based
MCF7 [12] = experiment: Cell cycle arrest in human MCF7 cells expressing scrambled siRNA assessed as accumulation at G2/M phase at 1 uM after 24 hrs by propidium iodide staining based flow cytometry (reference value: 19.6%); format: functional
MCF7 [13] = experiment: Induction of apoptosis in human MCF7 cells assessed as upregulation of p27 expression at 1 uM after 24 hrs by Western blot analysis; format: functional, cell-based; how it was run: as §2
Mus musculus [14] = experiment: (§3) Hypercalcemic effect in Balb/c nude mouse xenografted with human MCF7 cells assessed as effect on serum calcium level at 10 mg/kg, ip administered three times a week for three weeks starting from day 7 after tumor cell inoculation measured on day 27 (reference value: 0.6 umol/ml); format: ADME, organism-based; settings: in vivo
MCF7 [15] = experiment: Induction of apoptosis in human MCF7 cells expressing scrambled siRNA assessed as live cells at 1 uM after 24 hrs by Annexin-V-FITC/propidium iodide staining based flow cytometry (reference value: 97.93%); format: functional
[16] = Clearance in Sprague-Dawley rat at 20 mg/kg, ip by HPLC method; format: ADME, organism-based; settings: in vivo; how it was run: as §1
MCF7 [17] = experiment: Cell cycle arrest in human MCF7 cells expressing scrambled siRNA assessed as accumulation at S phase at 1 uM after 24 hrs by propidium iodide staining based flow cytometry (reference value: 29.79%); format: functional
[18] = target: T1, Retinoic acid receptor RXR-alpha/Vitamin D3 receptor (Homo sapiens, UniProt P11473+P19793); experiment: Transactivation of recombinant human VDR/RXRalpha expressed in HEK293 cells after 24 hrs by Dual-luciferase reporter gene assay; format: cell-based
T1 sequence (P11473 whole entry): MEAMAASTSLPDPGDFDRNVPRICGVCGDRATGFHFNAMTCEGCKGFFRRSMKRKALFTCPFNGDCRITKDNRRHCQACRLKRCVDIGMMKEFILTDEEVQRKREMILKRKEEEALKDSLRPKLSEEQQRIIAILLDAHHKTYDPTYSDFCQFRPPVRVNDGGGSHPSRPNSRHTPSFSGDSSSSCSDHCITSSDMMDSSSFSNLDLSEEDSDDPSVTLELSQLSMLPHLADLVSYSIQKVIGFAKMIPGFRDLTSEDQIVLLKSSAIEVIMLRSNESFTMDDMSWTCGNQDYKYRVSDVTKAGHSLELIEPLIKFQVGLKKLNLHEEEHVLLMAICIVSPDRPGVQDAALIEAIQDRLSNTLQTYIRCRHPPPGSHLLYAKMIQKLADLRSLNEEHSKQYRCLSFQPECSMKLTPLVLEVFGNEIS
T1 sequence (P19793 whole entry): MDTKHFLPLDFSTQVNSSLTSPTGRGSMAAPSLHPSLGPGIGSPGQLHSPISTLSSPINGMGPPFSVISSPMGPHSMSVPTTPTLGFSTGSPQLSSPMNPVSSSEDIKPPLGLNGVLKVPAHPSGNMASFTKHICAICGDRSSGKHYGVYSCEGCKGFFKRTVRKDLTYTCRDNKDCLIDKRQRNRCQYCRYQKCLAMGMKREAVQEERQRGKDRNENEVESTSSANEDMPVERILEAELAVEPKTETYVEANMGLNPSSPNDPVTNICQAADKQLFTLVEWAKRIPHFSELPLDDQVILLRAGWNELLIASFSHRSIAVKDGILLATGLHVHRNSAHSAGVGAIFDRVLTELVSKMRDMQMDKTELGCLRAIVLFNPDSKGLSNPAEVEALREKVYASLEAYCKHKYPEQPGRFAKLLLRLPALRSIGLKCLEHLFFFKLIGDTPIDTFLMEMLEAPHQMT

Mus musculus [19] = experiment: as §3, with “17 during compound dosing” for “27”; format: ADME, organism-based; settings: in vivo
Vitamin D3 receptor = target: T2, Vitamin D3 receptor (Homo sapiens, UniProt P11473); experiment: Displacement of fluormone VDR red from human full-length VDR after 4 hrs by fluorescence polarization assay
T2 sequence (P11473 whole entry): T1 sequence (P11473 whole entry)

[20] = AUC in Sprague-Dawley rat at 20 mg/kg, ip by HPLC method; format: ADME, organism-based; settings: in vivo; how it was run: as §1
BXPC-3 = experiment: Antiproliferative activity against human BxPC3 cells after 24 hrs by MTT assay; format: functional, cell-based; settings: BXPC-3, 24 h

SMILES | Activity (MCF7 [1]) [%] | Activity (MCF7 [2]) [%] | IC50 (PC-3) [µM] | Activity (MCF7 [3]) [%] | half-life [4] [h] | half-life [5] [h] | AUC [6] [ng·h/mL] | Activity (MCF7 [7]) [%] | Activity (MCF7 [8]) [%] | Activity (MCF7 [9]) | IC50 (MCF7 [10]) [µM] | Activity (MCF7 [11]) | Activity (MCF7 [12]) [%] | Activity (MCF7 [13]) | Activity (Mus musculus [14]) | Activity (MCF7 [15]) [%] | CL/F [16] [mL/min] | Activity (MCF7 [17]) [%] | EC50 [18] [µM] | Activity (Mus musculus [19]) | further results
CCN(CC)CCNC(=O)c1cc(C(CC)(CC)c2ccc(OCS(=O)(=O)c3ccccc3)c(C)c2)cn1CC | 1.57 | 55.96 | 6.08 | 50.69 | 0.987 | 6.6 | 7470 | 3.37 | 0.46 | Active | 2.03 | Active | 13.22 | Active | Non-Toxic | 94.96 | 27.7 | 29.66 | 0.0382 | Non-Toxic | IC50 (Vitamin D3 receptor): 0.125 µM; AUC [20]: 12000 ng·h/mL; IC50 (BXPC-3): 4.69 µM
CCN(CC)CCNC(=O)c1ccc(C(CC)(CC)c2ccc(OCSC)c(C)c2)n1CC | 1.67 | 55.26 | 4.01 | 50.3 | 0.954 | 4.72 | 11800 | 3.65 | 0.34 | Active | 5.16 | Active | 15.96 | Active | Non-Toxic | 94.7 | 16.5 | 27.95 | 0.00641 | Non-Toxic | IC50 (Vitamin D3 receptor): 0.0891 µM; AUC [20]: 20400 ng·h/mL; IC50 (BXPC-3): 5.13 µM
